Converted amounts (≈) assume the structure as drawn.
What was measured:
[1] = Selectivity ratio of CC50 for human MRC5 cells to MIC for isoniazid-resistant Mycobacterium tuberculosis MYC5165; assay type: functional
[2] = tested on: Mycobacterium tuberculosis; experiment: Ratio of MIC for isoniazid to compound MIC isoniazid-resistant Mycobacterium tuberculosis MYC5165 after 6 days by MTT assay; assay type: functional
[3] = tested on: Mycobacterium tuberculosis; experiment: Antimycobacterial activity against isoniazid-resistant Mycobacterium tuberculosis MYC5165 after 6 days by MTT assay; assay type: functional, organism-based; settings: MYC5165, 144 h
In short: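 Twofold serial compound dilutions in Middlebrook 7H9 broth were inoculated with bacterial suspension in 7H9 (H37Rv, or INH-resistant MYC5165) and incubated 6 days. MTT (1 mg/mL) was then added, followed by 1 more day of incubation, solubilisation buffer, and OD read at 570 nm. MIC was the lowest concentration inhibiting growth relative to untreated bacilli, and IC50 was also determined.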

Compound | Ratio [1] | Ratio [2] | IC50 [3] | MIC [3]
N=C(N)NCCc1cc2c(O)c(c1)Cc1cc(CCNC(=N)N)cc(c1O)Cc1cc(CCNC(=N)N)cc(c1O)Cc1cc(CCNC(=N)N)cc(c1O)C2.O=C(O)C(F)(F)F | 256 | 15 | 100 nM | 0.8 µM
NNC(=O)c1ccncc1 [ISONIAZID] |  |  |  | 12.5 µM (≈ 1.71 µg/mL)
Cc1ccc(-c2ccc(COc3c4cc(CCN)cc3Cc3cc(CCN)cc(c3O)Cc3cc(CCN)cc(c3OCc3ccc(-c5ccc(C)cn5)nc3)Cc3cc(CCN)cc(c3O)C4)cn2)nc1 |  |  | 500 nM | 1.6 µM (≈ 1.54 µg/mL)
NCCc1cc2c(O)c(c1)Cc1cc(CCN)cc(c1O)Cc1cc(CCN)cc(c1O)Cc1cc(CCN)cc(c1O)C2 |  |  | 700 nM | 3.2 µM (≈ 1.91 µg/mL)
O=C(O)c1cn(C2CC2)c2cc(N3CCNCC3)c(F)cc2c1=O [CIPROFLOXACIN] |  |  |  | 2.5 µM (≈ 0.828 µg/mL)
Cc1ccc(-c2ccc(COc3c4cc(CCNC(=N)N)cc3Cc3cc(CCNC(=N)N)cc(c3O)Cc3cc(CCNC(=N)N)cc(c3OCc3ccc(-c5ccc(C)cn5)nc3)Cc3cc(CCNC(=N)N)cc(c3O)C4)cn2)nc1.O=C(O)C(F)(F)F | 85 | 15 | 100 nM | 0.4 µM
Cc1csc(-c2nc(COc3c4cc(CCNC(=N)N)cc3Cc3cc(CCNC(=N)N)cc(c3O)Cc3cc(CCNC(=N)N)cc(c3OCc3csc(-c5nc(C)cs5)n3)Cc3cc(CCNC(=N)N)cc(c3O)C4)cs2)n1.O=C(O)C(F)(F)F | 6 | 125 | < 100 nM | 0.1 µM

— ChEMBL document CHEMBL1955828, “Anti-mycobacterial activities of some cationic and anionic calix[4]arene derivatives” (Bioorg Med Chem, 2012)
